Measurements collected from several papers.
Each line is one published result; the experiments were not run side by side.
Target: D(2) dopamine receptor (DRD2, Homo sapiens, UniProt P14416)
Tested at: 10 µM

Structure (SMILES) | effect on | mode | technique | inhibition
O=C1NC(c2ccccn2)Sc2ccccc21 (centres unmarked) | ligand displacement | – | – | -3.91%
Cc1ncccc1OC[C@H]1CN(CCN2CCc3ccccc32)CCO1 | ligand displacement | – | radioligand | 26.5%
Cc1ccccc1N1CCN(CC(O)COc2ccc(C(=O)c3ccccc3)cc2)CC1 (centres unmarked) | enzyme activity | inhibitor | – | 49.2%
CCC(F)(F)c1cc(N2CCC(S(C)(=O)=O)CC2)nc2sc(C(N)=O)c(N)c12 | ligand displacement | – | – | 69.8%
COc1cc(C(C)=O)ccc1OCC(O)CN1CCN(c2cc(Cl)ccc2C)CC1 (centres unmarked) | enzyme activity | inhibitor | – | 33%
O=C1c2ccccc2CCCN1CCCCN1CCN(c2ccccn2)CC1 | ligand displacement | – | radioligand | 93%
CN(C)C(=O)Cn1cc(-c2nc(C3(c4ccc(-c5cnc(N)nc5)cc4)CC3)no2)cn1 | cell-free assay | – | – | 16.1%
COc1cccc(OC[C@@H]2CN(CC(=O)N3CCc4ccccc43)CCO2)c1 | ligand displacement | – | radioligand | 9.5%
CCn1c2ccccc2c2cc(CNCCCN3CCOCC3)ccc21 | enzyme activity | inhibitor | – | 21.9%
Cc1c(C(=O)O)cc(-c2ccc(C3CCNCC3)cc2)c2ccc(-c3ccc(C(F)(F)F)cc3)cc12 | cell-free assay | – | – | -14.4%
Clc1cccc(OC[C@@H]2CN(CCN3CCc4ccccc43)CCO2)c1 | ligand displacement | – | radioligand | 62.7%
N#Cc1cc(Cn2c(N3CCCC3)nc3ccccc32)ccc1F | ligand displacement | – | – | -11.5%
COc1ccc(CCN2C(=O)CC(N3CCN(c4ccc(Cl)cc4)CC3)C2=O)cc1OC (centres unmarked) | enzyme activity | inhibitor | – | 11.9%
O=C(c1ccc(F)cc1)N1CC(COc2ccc(Br)cc2)(C(=O)O)C1 | cell-free assay | – | – | -29.4%
COc1cccc(N2CCN(C3CC(=O)N(c4cccc(OC)c4)C3=O)CC2)c1 (centres unmarked) | enzyme activity | inhibitor | – | 8.6%
O=C(CN1CCO[C@@H](COc2cccnc2)C1)N1CCc2ccccc21 | ligand displacement | – | radioligand | 5.5%
NS(=O)(=O)c1cc(NC(=O)Cc2ccccc2)ccc1Oc1cccc(Cl)c1 | ligand displacement | – | – | -7.81%
O=C(CN1CCO[C@H](COc2cccc(Cl)c2)C1)N1CCc2ccccc21 | ligand displacement | – | radioligand | 15.1%
O=C1N=C(N2CCCCN2)S/C1=C\c1ccc(F)cc1O | ligand displacement | – | radioligand | < 10%
O=C1C2CCCN2C(=O)N1CCCCN1CCN(c2ccccc2)CC1 (centres unmarked) | enzyme activity | inhibitor | – | 48.3%
